Source: ChEMBL document CHEMBL1139486, “Novel benzopyridothiadiazepines as potential active antitumor agents” (J Med Chem, 2005)
Blank lines part the entries; values can stand above or below the compound they belong to.

How the values were obtained:
[1] = system: L1210; assay: Antiproliferative activity against mouse L1210 cells after 48 hrs relative control; format: functional, cell-based; settings: L1210, 48 h
Method in brief: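 L1210 cells grown in RPMI 1640 with 10% fetal calf serum, 2 mM L-glutamine, penicillin/streptomycin and 10 mM HEPES (pH 7.4). Cells were exposed 48 h to graded drug concentrations, then MTT was added for 4 h at 37 °C. Formazan was dissolved in DMSO and OD read at 540 nm. IC50 came from linear regression on the linear part of the dose-response curve, in triplicate.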

[2] = system: DU-145; assay: Antiproliferative activity against DU145 cells; format: functional, Homo sapiens
[3] = system: P388; assay: Antiproliferative activity against P388 cells; format: functional, Mus musculus
[4] = system: A549; assay: Antiproliferative activity against A549 cells; format: functional, Homo sapiens
[5] = Antiproliferative activity against KB3-1 cells; format: functional, Homo sapiens, KB 3-1
[6] = Antiproliferative activity against adriamycin-resistant KB A1 cells; format: functional, Homo sapiens
[7] = system: IGROV-1; assay: Antiproliferative activity against IGROV1 cells; format: functional, Homo sapiens
[8] = system: L1210; assay: Cell cycle perturbations in mouse L1210 cells assessed as accumulation in G1 phase after 21 hrs at 1 uM relative to control; format: functional
[9] = system: L1210; assay: Cell cycle perturbations in mouse L1210 cells assessed as accumulation in S phase after 21 hrs at 1 uM relative to control; format: functional
[10] = system: L1210; assay: Cell cycle perturbations in mouse L1210 cells assessed as accumulation in G2+M phase after 21 hrs at 1 uM relative to control; format: functional
[11] = system: L1210; assay: Cell cycle perturbations in mouse L1210 cells assessed as accumulation in 8N phase after 21 hrs at 1 uM relative to control; format: functional
[12] = biological target: Tubulin; assay: Inhibition of tubulin polymerization; format: protein-complex assay, Homo sapiens
[13] = system: L1210; assay: Cell cycle perturbations in mouse L1210 cells assessed as accumulation in G1 phase after 21 hrs at 2.5 uM relative to control; format: functional
[14] = system: L1210; assay: Cell cycle perturbations in mouse L1210 cells assessed as accumulation in S phase after 21 hrs at 2.5 uM relative to control; format: functional
[15] = system: L1210; assay: Cell cycle perturbations in mouse L1210 cells assessed as accumulation in G2+M phase after 21 hrs at 2.5 uM relative to control; format: functional
[16] = system: L1210; assay: Cell cycle perturbations in mouse L1210 cells assessed as accumulation in 8N phase after 21 hrs at 2.5 uM relative to control; format: functional
[17] = system: L1210; assay: Cell cycle perturbations in mouse L1210 cells assessed as accumulation in G1 phase after 21 hrs at 5 uM relative to control; format: functional
Method in brief: (§1)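 L1210 cells in RPMI 1640 with 10% fetal calf serum, 2 mM L-glutamine, antibiotics and 10 mM HEPES (pH 7.4) were exposed for 21 h (two doubling times). They were fixed in 70% ethanol and stained 30 min at 20 °C in D-PBS with […] RNAse and […] propidium iodide. 10⁴ cells per sample were analysed by flow cytometry for % G1, S, G2+M and 8N.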

[18] = system: L1210; assay: Cell cycle perturbations in mouse L1210 cells assessed as accumulation in S phase after 21 hrs at 5 uM relative to control; format: functional; method in brief: as §1
[19] = system: L1210; assay: Cell cycle perturbations in mouse L1210 cells assessed as accumulation in G2+M phase after 21 hrs at 5 uM relative to control; format: functional; method in brief: as §1
[20] = system: L1210; assay: Cell cycle perturbations in mouse L1210 cells assessed as accumulation in 8N phase after 21 hrs at 5 uM relative to control; format: functional; method in brief: as §1
[21] = system: L1210; assay: Cell cycle perturbations in mouse L1210 cells assessed as accumulation in G1 phase after 21 hrs at 0.2 uM relative to control; format: functional
[22] = system: L1210; assay: Cell cycle perturbations in mouse L1210 cells assessed as accumulation in S phase after 21 hrs at 0.2 uM relative to control; format: functional
[23] = system: L1210; assay: Cell cycle perturbations in mouse L1210 cells assessed as accumulation in G2+M phase after 21 hrs at 0.2 uM relative to control; format: functional
[24] = system: L1210; assay: Cell cycle perturbations in mouse L1210 cells assessed as accumulation in 8N phase after 21 hrs at 0.2 uM relative to control; format: functional
[25] = system: L1210; assay: Cell cycle perturbations in mouse L1210 cells assessed as accumulation in G1 phase after 21 hrs at 2 uM relative to control; format: functional; method in brief: as §1
[26] = system: L1210; assay: Cell cycle perturbations in mouse L1210 cells assessed as accumulation in S phase after 21 hrs at 2 uM relative to control; format: functional; method in brief: as §1
[27] = system: L1210; assay: Cell cycle perturbations in mouse L1210 cells assessed as accumulation in G2+M phase after 21 hrs at 2 uM relative to control; format: functional; method in brief: as §1
[28] = system: L1210; assay: Cell cycle perturbations in mouse L1210 cells assessed as accumulation in 8N phase after 21 hrs at 2 uM relative to control; format: functional; method in brief: as §1

SMILES: COc1ccc(CN2C=CC=C3C2=Nc2ccccc2S(=O)(=O)N3C)cc1
- IC50 [1]: > 10 µM

SMILES: COc1cc(CCN2C=CC=C3C2=Nc2ccccc2S(=O)(=O)N3C)cc(OC)c1OC
- IC50 [1]: > 10 µM

SMILES: CCN(CC)CCN1c2ccccc2N=C2C(=CC=CN2CCc2ccc(OC)cc2)S1(=O)=O
- IC50 [1]: > 10 µM

SMILES: COc1ccc(CCN2c3cc(Cl)ccc3N(C)S(=O)(=O)c3cccnc32)cc1
- IC50 [1]: > 100 µM

SMILES: COc1ccc(CN2C=CC=C3C2=Nc2cc(C(F)(F)F)ccc2S(=O)(=O)N3C)cc1
- IC50 [1]: > 10 µM

SMILES: COc1ccc(CCN2c3ccccc3S(=O)(=O)N(C)c3cccnc32)cc1
- IC50 [1]: > 10 µM

SMILES: COc1ccc(CCCN2c3ccccc3N(C)S(=O)(=O)c3cccnc32)cc1
- IC50 [1]: > 10 µM

SMILES: CN1C2=CC=CN(CCc3ccc(OCc4ccccc4)cc3)C2=Nc2ccccc2S1(=O)=O
- IC50 [1]: > 10 µM

SMILES: COc1cc(CCN2c3ccccc3S(=O)(=O)N(C)c3cccnc32)cc(OC)c1OC
- IC50 [1]: > 10 µM

SMILES: COc1ccc(CCN2c3cc(OC)ccc3N(C)S(=O)(=O)c3cccnc32)cc1
- IC50 [1]: > 10 µM

SMILES: COc1ccc(CN2c3cc(C)ccc3N(C)S(=O)(=O)c3cccnc32)cc1
- IC50 [1]: 6.9 µM

SMILES: COc1ccc(CCN2C=CC=C3C2=Nc2ccccc2N(C)S3(=O)=O)cc1
- IC50 [1]: 0.11 µM
- Activity [2]: 0.14 µM
- Activity [21]: 5%
- Activity [22]: 8%
- Activity [23]: 17%
- Activity [24]: 70%
- IC50 [12]: 2.4 µM

SMILES: COc1ccc(CN2C=CC=C3C2=Nc2ccccc2N(Cc2ccc(OC)cc2)S3(=O)=O)cc1
- IC50 [1]: > 100 µM

SMILES: COc1ccc(CCN2C=CC=C3C2=Nc2ccccc2N(Cc2ccc(OC)cc2)S3(=O)=O)cc1
- IC50 [1]: > 100 µM

SMILES: COc1ccc(CN2c3cc(C(F)(F)F)ccc3S(=O)(=O)N(C)c3cccnc32)cc1
- IC50 [1]: > 10 µM

SMILES: COc1ccc(CCN2c3ccccc3N(Cc3ccc(OC)cc3)S(=O)(=O)c3cccnc32)cc1
- IC50 [1]: > 100 µM

SMILES: COc1ccc(CN2c3ccccc3N(C)S(=O)(=O)c3cccnc32)cc1
- IC50 [1]: 9.6 µM

SMILES: CCN(CC)CCN1c2ccccc2N(CCc2ccc(OC)cc2)c2ncccc2S1(=O)=O
- IC50 [1]: > 10 µM

SMILES: COc1ccc(CN2c3cc(Cl)ccc3S(=O)(=O)N(C)c3cccnc32)cc1
- IC50 [1]: > 10 µM

SMILES: COc1ccc(CCN2C=CC=C3C2=Nc2cc(C)ccc2N(C)S3(=O)=O)cc1
- IC50 [1]: 0.41 µM
- Activity [25]: 2%
- Activity [26]: 2%
- Activity [27]: 12%
- Activity [28]: 84%

Continued, in another order:

- IC50 [1]: 0.3 µM
- IC50 [12]: 3.8 µM
SMILES: COc1ccc(CCN2C=CC=C3C2=Nc2ccccc2S(=O)(=O)N3C)cc1
- Activity [2]: 0.55 µM
- Activity [3]: 0.33 µM
- Activity [4]: 0.45 µM
- Activity [5]: 0.24 µM
- Activity [6]: 0.3 µM
- Activity [7]: 0.34 µM
- Activity [8]: 6%
- Activity [9]: 8%
- Activity [10]: 32%
- Activity [11]: 54%

- IC50 [1]: > 10 µM
SMILES: COc1ccc(CCCN2C=CC=C3C2=Nc2ccc(Cl)cc2S(=O)(=O)N3C)cc1

- IC50 [1]: 1.3 µM
SMILES: COc1ccc(CCN2C=CC=C3C2=Nc2ccc(Cl)cc2S(=O)(=O)N3C)cc1
- Activity [13]: 4%
- Activity [14]: 6%
- Activity [15]: 24%
- Activity [16]: 66%

- IC50 [1]: > 10 µM
SMILES: COc1ccc(CCN2C=CC=C3C2=Nc2cc(OC)ccc2S(=O)(=O)N3C)cc1

- IC50 [1]: 1.4 µM
SMILES: COc1ccc(CCN2C=CC=C3C2=Nc2cc(C)ccc2S(=O)(=O)N3C)cc1
- Activity [17]: 5%
- Activity [18]: 8%
- Activity [19]: 19%
- Activity [20]: 68%

- IC50 [1]: > 10 µM
SMILES: COc1ccc(CCCN2C=CC=C3C2=Nc2cc(C(F)(F)F)ccc2S(=O)(=O)N3C)cc1

- IC50 [1]: 1.3 µM
SMILES: COc1ccc(CCN2C=CC=C3C2=Nc2cc(Cl)ccc2S(=O)(=O)N3C)cc1
- Activity [17]: 7%
- Activity [18]: 6%
- Activity [19]: 26%
- Activity [20]: 61%

- IC50 [1]: 0.19 µM
SMILES: COc1ccc(CCN2C=CC=C3C2=Nc2cc(Cl)ccc2N(C)S3(=O)=O)cc1
- Activity [8]: 8%
- Activity [9]: 10%
- Activity [10]: 19%
- Activity [11]: 63%

- IC50 [1]: > 10 µM
SMILES: COc1ccc(CCCN2C=CC=C3C2=Nc2cc(Cl)ccc2S(=O)(=O)N3C)cc1
